Screens: PubChem, several laboratories
Apaf-1 inh – blocks human Apaf-1 apoptosome activity. O14727. reconstituted apoptosome caspase-3 activity, DEVD-Rh110 fluorescence. inhibition, % at 20 µM. 0.71% of 330,000 active; active = inhibition of at least 40% at 20 µM;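 also: plate controls were DMSO wells for no effect and DEVD-CHO caspase inhibitor wells for full effect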
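detection = Rh110 fluorescence intensity | test system = biochemical Apaf-1 apoptosome reconstitution | also added = cytochrome c and DEVD-Rh110 substrate | schedule = 30 min plus 50 min, RT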
UBC13 inh – inhibitors of human UBC13 polyubiquitin chain formation; inhibition, % at 20 µM; P61088; TR-FRET; 0.47% of 330,000 active; in the data active = inhibition above about 45%, passing the limit was not always enough
Target sequence (P61088 whole entry, looked up): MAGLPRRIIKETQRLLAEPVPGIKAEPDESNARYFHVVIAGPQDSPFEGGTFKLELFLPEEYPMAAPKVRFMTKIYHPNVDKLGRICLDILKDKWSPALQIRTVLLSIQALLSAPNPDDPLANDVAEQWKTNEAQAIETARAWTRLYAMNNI
MEKK3 PB1 HTS – MEKK3-MEK5 PB1 interaction, increase or decrease. bead-based flow cytometry, Alexa488-MEK5 binding to MEKK3; actives lie on both sides; 0 = blocked by unlabeled MEK5, 100 = vehicle. binding response (% of control), % at 10 µM. 1.4% of 290,000 active;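 active = binding response more than 3 SD above or below the average of its plate-row segment, actives on both sides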;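 also: Alexa488 bead fluorescence after subtracting the streptavidin-only scavenger bead signal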
MEKK2wt PB1 HTS – raises or lowers MEK5 binding to wildtype human MEKK2 PB1 domain | binding response (% of control), % at 10 µM | bead flow cytometry, Alexa488-MEK5 binding to MEKK2 WT; actives lie on both sides | AID 1531 | 1.1% of 290,000 active | Q9Y2U5; in the data active = binding response below about 67% or above about 130%
MEKK2mut PB1 HTS – signal of MEK5 binding to mutant human MEKK2 PB1 domain. bead flow cytometry, Alexa488-MEK5 binding to MEKK2 mutant. AID 1530. 0.35% of 290,000 active. percent response, % at 10 µM; in the data active = percent response above about 24%, passing the limit was not always enough
Pemphigus Ab inh – blocks pemphigus antibody binding to human desmoglein-3; P32926; DSG3-coupled beads, scFv-anti-DSG3-GFP binding, flow cytometry; stronger effect = lower value; 0.48% of 310,000 active; binding (percent of control), % at 10 µM;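 active = binding more than 3 SD below its plate's average and above zero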;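 also: hits lower antibody fragment binding to DSG3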
MEKK2wt confirm – raises or lowers MEK5 binding to wildtype human MEKK2, retest; bead flow cytometry, Alexa488-MEK5 binding to MEKK2 WT; actives lie on both sides; 2.4% of 5,900 active; shares compounds with MEKK3 PB1 HTS; binding response (% of control), % at 10 µM; AID 1892; in the data active = binding response below about 16% or above about 210%; inactive = in between
MEKK2mut-MEK5 – signal of MEK5 binding to mutant human MEKK2, retest; shares compounds with MEKK3 PB1 HTS; percent response, % at 10 µM; 2% of 5,900 active; AID 1893; bead flow cytometry, Alexa488-MEK5 binding to MEKK2 mutant; in the data active = percent response mostly above about 71%, no sharp cut-off; inactive = mostly below about 38%;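 also: higher means compound restores mutant binding toward wildtype level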
MEKK3 confirm – MEKK3-MEK5 PB1 inhibition, single concentration confirmation | shares compounds with MEKK3 PB1 HTS | bead flow cytometry, Alexa488-MEK5 binding to MEKK3; stronger effect = lower value | binding response (% of control), % at 10 µM | 1.8% of 5,900 active;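 active = binding response below 72% of control, or above a set upper limit, though filed actives all read lower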;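 also: 100% = DMSO only wells and 0% = binding blocked by excess unlabeled MEK5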
The depositor's hits bear a star; [ ] = another dose, or the depositor's remark. Only some compounds are listed: those with a hit (about 3.2% of all), similar ones and a draw of the others.

C=CCNC(=O)c1ccc(-c2cccc([N+](=O)[O-])c2)o1 was read as Apaf-1 inh 7, UBC13 inh -6, MEKK3 PB1 HTS 96, MEKK2wt PB1 HTS 103, MEKK2mut PB1 HTS -3 and Pemphigus Ab inh 104.
`O=C(NC1CCCCC1)NC1CCN(CC(=O)N2CCOCC2)CC1` gave Apaf-1 inh 6, UBC13 inh -7, MEKK3 PB1 HTS 2.0*[inhibitor], MEKK2wt PB1 HTS 2.0*[inhibitor], MEKK2mut PB1 HTS -15, Pemphigus Ab inh 96, MEKK2wt confirm 101, MEKK2mut-MEK5 -1 and MEKK3 confirm 103.
`O=C(COC(=O)c1ccc([N+](=O)[O-])s1)Nc1ccc(Cl)cn1` gave Apaf-1 inh 29, UBC13 inh -23, MEKK3 PB1 HTS 96, MEKK2wt PB1 HTS 97, MEKK2mut PB1 HTS 0 and Pemphigus Ab inh 92.
`Cc1ccc(S(=O)(=O)c2c(N)n(-c3ccccc3)c3nc4ccccc4nc23)cc1` gave Apaf-1 inh 14, UBC13 inh 10, MEKK3 PB1 HTS 136*, MEKK2wt PB1 HTS 102, MEKK2mut PB1 HTS 0, Pemphigus Ab inh 85, MEKK2wt confirm 94, MEKK2mut-MEK5 2 and MEKK3 confirm 92.
For CC1CN(C(=S)Nc2ccccc2)C(C)CN1C=O (stereo not drawn) the results were Pemphigus Ab inh 112.
`CCN(C(=O)c1cc2c(=O)[nH]c3ccc(C)cc3c2s1)c1cccc(C)c1` gave Apaf-1 inh -2, UBC13 inh 4, MEKK3 PB1 HTS 127, MEKK2wt PB1 HTS 113, MEKK2mut PB1 HTS 28 and Pemphigus Ab inh 100.
O=C1[C@H]2[C@@H](c3ccc(Cl)cc3)N3C(=O)N(c4cccc(Br)c4)C(=O)[C@@]3(Cc3ccc(Cl)cc3)[C@H]2C(=O)N1C1CCCCC1 was read as Apaf-1 inh 26, UBC13 inh -59, MEKK3 PB1 HTS 100, MEKK2wt PB1 HTS 101, MEKK2mut PB1 HTS -2 and Pemphigus Ab inh 98.
`O=C(C[C@H]1C/C=C\CC[C@@H](Cc2ccc(F)cc2)C(=O)OC[C@H]2CCCN2C1=O)NCCO` gave Apaf-1 inh -3, UBC13 inh -2 and Pemphigus Ab inh 105.
Screening O=C(CN1CCCC1)Nc1ccc(Oc2ccc(NC(=O)CN3CCCC3)cc2)cc1 returned Apaf-1 inh 7, UBC13 inh 1, MEKK3 PB1 HTS 1.0*[inhibitor], MEKK2wt PB1 HTS 1.0*[inhibitor], MEKK2mut PB1 HTS -21, MEKK2wt confirm 128, MEKK2mut-MEK5 21 and MEKK3 confirm 106.
COc1ccccc1NC(=O)c1ccc(NC(=O)COC(=O)CC(NC(=O)c2ccccc2Cl)c2ccccc2)cc1 (stereo not drawn) was read as Apaf-1 inh 4, UBC13 inh -9, MEKK3 PB1 HTS 130*, MEKK2wt PB1 HTS 103, MEKK2mut PB1 HTS 0, Pemphigus Ab inh 106, MEKK2wt confirm 93, MEKK2mut-MEK5 -8 and MEKK3 confirm 108.
CS(=O)(=O)Nc1cccc(C2=NN(C(=O)c3ccc(F)cc3)C(c3cccs3)C2)c1 (stereo not drawn) was read as Apaf-1 inh 12, UBC13 inh 7, MEKK3 PB1 HTS 92, MEKK2wt PB1 HTS 91, MEKK2mut PB1 HTS -3 and Pemphigus Ab inh 101.
CCC(=O)N(C)CCc1cc2c(c(OC)c1/C=N/NC(=O)c1ccc(Br)cc1)OCO2 was read as Apaf-1 inh 17, UBC13 inh -8, MEKK3 PB1 HTS 131*, MEKK2wt PB1 HTS 99, MEKK2mut PB1 HTS 0, Pemphigus Ab inh 97, MEKK2wt confirm 67, MEKK2mut-MEK5 -10 and MEKK3 confirm 85.
Screening CCOC(=O)c1ccc(S(=O)(=O)Nc2cc(S(=O)(=O)Nc3ccc(OC)cc3)ccc2O)cc1 returned Apaf-1 inh 0, UBC13 inh -31 and Pemphigus Ab inh 93.
`Oc1c(N=NC(=S)Nc2ccccc2F)c2ccccc2n1Cc1ccc(F)cc1` gave Apaf-1 inh 3, UBC13 inh -42, MEKK3 PB1 HTS 103, MEKK2wt PB1 HTS 93, MEKK2mut PB1 HTS -2 and Pemphigus Ab inh 93.
`CCN(CC)CCCNC(=O)c1cn(CCOC)c(=O)c2c1c1ccccc1n2C` gave Apaf-1 inh -11, UBC13 inh 19, MEKK3 PB1 HTS 34*[inhibitor], MEKK2wt PB1 HTS 52, MEKK2mut PB1 HTS -16, Pemphigus Ab inh 101, MEKK2wt confirm 105, MEKK2mut-MEK5 1 and MEKK3 confirm 105.
O=C(NN=C1c2ccccc2-c2ccccc21)c1ccccc1Br was read as Apaf-1 inh 14, UBC13 inh 0, MEKK3 PB1 HTS 4.0*[inhibitor], MEKK2wt PB1 HTS 8.0*[inhibitor], MEKK2mut PB1 HTS -24, Pemphigus Ab inh 102, MEKK2wt confirm 99, MEKK2mut-MEK5 1 and MEKK3 confirm 102.
O=C(NCCN1CCN(c2cccc(Cl)c2)CC1)Nc1ccccc1 was read as Apaf-1 inh 4, UBC13 inh 12, MEKK3 PB1 HTS 108, MEKK2wt PB1 HTS 110, MEKK2mut PB1 HTS 3 and Pemphigus Ab inh 102.
Screening COC(=O)c1[nH]c2cc(OC)ccc2c1N returned Apaf-1 inh 9, UBC13 inh -6, MEKK3 PB1 HTS 18*[inhibitor], MEKK2wt PB1 HTS 30*[inhibitor], MEKK2mut PB1 HTS -43, Pemphigus Ab inh 98, MEKK2wt confirm 109, MEKK2mut-MEK5 7 and MEKK3 confirm 102.
`C=CCC(NCc1ccco1)c1ccc(OC)c(OC)c1` (stereo not drawn) gave Apaf-1 inh 2, UBC13 inh -10, MEKK3 PB1 HTS 0.0*[inhibitor], MEKK2wt PB1 HTS -1.0*[inhibitor], MEKK2mut PB1 HTS -16, Pemphigus Ab inh 101, MEKK2wt confirm 93, MEKK2mut-MEK5 -5 and MEKK3 confirm 98.
For CC(=O)c1ccc(S(=O)(=O)NCC(=O)Nc2nc3ccccc3[nH]2)cc1 the results were Apaf-1 inh -18 and UBC13 inh 6.
Screening O=C(COC(=O)c1ccccc1SCC(=O)NC1CCS(=O)(=O)C1)NC1CCS(=O)(=O)C1 (stereo not drawn) returned Apaf-1 inh -5, UBC13 inh -22, MEKK3 PB1 HTS 2.0*[inhibitor], MEKK2wt PB1 HTS 1.0*[inhibitor], MEKK2mut PB1 HTS -60, Pemphigus Ab inh 87, MEKK2wt confirm 91, MEKK2mut-MEK5 -9 and MEKK3 confirm 86.
For Cc1ccc(-c2cc(N)n3nc(-c4ccc(C)cc4)cc3n2)cc1 the results were Apaf-1 inh 6, UBC13 inh -10 and Pemphigus Ab inh 104.
For COc1ccc2ccccc2c1-c1sc(Nc2ccccc2)n[n+]1-c1ccc(F)cc1 the results were Apaf-1 inh 33, UBC13 inh 36, MEKK3 PB1 HTS 110, MEKK2wt PB1 HTS 155*, MEKK2mut PB1 HTS 43*, Pemphigus Ab inh 114, MEKK2wt confirm 169, MEKK2mut-MEK5 39 and MEKK3 confirm 106.
For O=C(O)CCCNc1c(C(=O)Nc2ccc(Cl)cc2)cc([N+](=O)[O-])cc1[N+](=O)[O-] the results were Apaf-1 inh 10, UBC13 inh -28, MEKK3 PB1 HTS 135*, MEKK2wt PB1 HTS 118, MEKK2mut PB1 HTS 11, Pemphigus Ab inh 84, MEKK2wt confirm 105, MEKK2mut-MEK5 8 and MEKK3 confirm 107.
